Results published in ChEMBL document CHEMBL1629510, “Efficient synthesis of (6-deoxy-glycopyranosid-6-yl) sulfone derivatives and their effect on Ca2+-ATPase” (Eur J Med Chem, 2010).

Key:
Format in all cases: microsomes
Conditions in all cases: Microsome
Capra hircus [1] = species on record: Capra hircus; assay: Induction of magnesium independent calcium-transporting ATPase activity in goat spermatozoa microsomal membranes at 20 ug by spectrophotometry in presence of 300 uM of calcium channel blocker verapamil
How it was run: (§1)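 The compound (20 µg) was added together with a fixed concentration of the blocker. Reactions were stopped with 7% ice-cold TCA and read spectrophotometrically. Ca2+-dependent activity (+Ca2+ minus −Ca2+) is given as percent stimulation or inhibition, averaged over four assays.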

Capra hircus [2] = species on record: Capra hircus; assay: Induction of magnesium independent calcium-transporting ATPase activity in goat spermatozoa microsomal membranes at 20 ug by spectrophotometry in presence of […] of calcium channel blocker thapsigargin; how it was run: as §1
Capra hircus [3] = species on record: Capra hircus; assay: Induction of magnesium independent calcium-transporting ATPase activity in goat spermatozoa microsomal membranes at 20 ug by spectrophotometry in presence of 1 mM of calcium channel blocker orthovanadate; how it was run: as §1
Capra hircus [4] = species on record: Capra hircus; assay: Induction of magnesium independent calcium-transporting ATPase activity in goat spermatozoa microsomal membranes at 70 nM by spectrophotometry
How it was run: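 Mg2+-independent Ca2+-ATPase in goat sperm microsomes (2 µg protein) was measured without blockers over varying compound concentrations. Incubation used 3 mM ATP in imidazole/sucrose buffer with EDTA and 2-mercaptoethanol, ±4 mM CaCl2, for 30 min at 37 °C, stopped with ice-cold 7% TCA and read spectrophotometrically. Activity is the difference between the +Ca2+ and −Ca2+ reactions.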

SMILES	Activity (Capra hircus [1]) [%]	Activity (Capra hircus [2]) [%]	Activity (Capra hircus [3]) [%]	Activity (Capra hircus [4]) [%]
CO[C@H]1O[C@H](CS(=O)(=O)C[C@H]2O[C@@H](OC)[C@H](O)[C@H](O)[C@@H]2O)[C@@H](O)[C@H](O)[C@@H]1O	-5	-27	-19	45
CO[C@H]1O[C@H](CS(=O)(=O)C[C@H]2O[C@H](OC)[C@H](O)[C@@H](O)[C@@H]2O)[C@@H](O)[C@H](O)[C@@H]1O	-3	-35	4	43
CO[C@H]1O[C@H](CS(=O)(=O)C[C@H]2O[C@H](OC)[C@H](O)[C@@H](O)[C@H]2O)[C@@H](O)[C@H](O)[C@H]1O	-5	-38	-8	32
CO[C@H]1O[C@H](CS(=O)(=O)C[C@H]2O[C@H](OC)[C@H](O)[C@@H](O)[C@H]2O)[C@@H](O)[C@H](O)[C@@H]1O	-21	-36	-25	53
CO[C@H]1O[C@H](CS(=O)(=O)C[C@H]2O[C@H](OC)[C@H](O)[C@@H](O)[C@@H]2O)[C@@H](O)[C@H](O)[C@H]1O	-14	-28	-24	36

Next, values leading:

Activity (Capra hircus [1]) [%]	Activity (Capra hircus [2]) [%]	Activity (Capra hircus [3]) [%]	Activity (Capra hircus [4]) [%]	SMILES
-9	-31	-17	30	CO[C@H]1O[C@H](CS(=O)(=O)C[C@H]2O[C@H](OC)[C@H](O)[C@H](O)[C@@H]2O)[C@@H](O)[C@H](O)[C@H]1O
-2	-29	-27	49	CO[C@H]1O[C@H](CS(=O)(=O)C[C@H]2O[C@H](OC)[C@@H](O)[C@@H](O)[C@@H]2O)[C@@H](O)[C@H](O)[C@@H]1O
-8	-33	-21	30	CO[C@@H]1O[C@H](CS(=O)(=O)C[C@H]2O[C@@H](OC)[C@H](O)[C@H](O)[C@@H]2O)[C@@H](O)[C@@H](O)[C@H]1O
